Reference: ChEMBL document CHEMBL2331420, “Synthesis, cytotoxicity and antiplasmodial activity of novel ent-kaurane derivatives” (Eur J Med Chem, 2013)
Where a name gives a salt, the structure may show the parent alone.

What was measured:
[1] = Growth inhibition against human IGROV cells after 72 hrs by inverted microscopy; format: functional
Outline: (§1)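 Cells seeded at 2×10^4 cells/well in MEM10FCS containing compound at the test concentrations and exposed continuously for 72 h at 37 °C, 10% CO₂, 98% humidity. Untreated control wells were counted daily to confirm exponential growth. Cells were stained with crystal violet and inspected by inverted microscope, and inhibition was judged against controls. GI50 (50% growth inhibition) is the mean of duplicate wells.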

[2] = Growth inhibition against human IGROV-ET cells after 72 hrs by inverted microscopy; format: functional; outline: as §1
HeLa = assay: Growth inhibition against human HeLa cells after 72 hrs by inverted microscopy; format: functional; outline: as §1
LoVo = assay: Growth inhibition against human LoVo cells after 72 hrs by inverted microscopy; format: functional; outline: as §1
PANC-1 = assay: Growth inhibition against human PANC1 cells after 72 hrs by inverted microscopy; format: functional; details: PANC-1, 72 h; outline: as §1
K562 = assay: Growth inhibition against human K562 cells after 72 hrs by inverted microscopy; format: functional; details: K562, 72 h; outline: as §1
HT-29 = assay: Growth inhibition against human HT-29 cells after 72 hrs by inverted microscopy; format: functional; details: HT-29, 72 h; outline: as §1
[3] = Growth inhibition against human LoVo/DX cells after 72 hrs by inverted microscopy; format: functional; outline: as §1
[4] = Cytotoxicity against human HepG2 cells after 24 hrs by MTT assay; format: cell-based
Outline: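 Hep G2A16 hepatoma cells kept in RPMI1640 with 5% FBS and gentamicin, trypsinised and plated at 4×10^4 cells/well, then left 18 h at 37 °C before dosing. Compounds were given in triplicate at four serial-dilution concentrations starting at 1000 µg/mL, with final DMSO 0.01%, for 24 h at 37 °C. MTT (6 mg/mL in PBS) was added for 1 h 30 min, solubilised in DMSO and read at 570 nm. Cytotoxic concentration was taken from the dose–response curve.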

Plasmodium falciparum = assay: Antiplasmodial activity against chloroquine-resistant Plasmodium falciparum W2 infected in human erythrocytes assessed as inhibition of parasite growth after 24 hrs by [3H]hypoxanthine incorporation assay; format: functional, organism-based
Outline: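 Ring-stage parasites, sorbitol-synchronised, in human O-negative erythrocytes in RPMI with 10% human plasma; plated at 1% parasitemia, 1% haematocrit. Compounds diluted from DMSO stocks in hypoxanthine-free medium, final DMSO 0.002%. After 24 h, [3H]-hypoxanthine (0.5 μCi/well) added for another 18 h at 37 °C. Incorporation compared with drug-free controls, IC50 by linear interpolation. Three experiments, each in triplicate.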

[5] = Selectivity index, ratio of CC50 for human HepG2 cells to IC50 for chloroquine-resistant Plasmodium falciparum W2 infected in human erythrocytes; format: functional
Outline: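 HepG2 hepatoma cells in RPMI1640 with 5% FBS, 4×10^4 cells/well, allowed 18 h at 37 °C. Four serial dilutions from 1000 µg/mL, final DMSO 0.01%, in triplicate, for 24 h at 37 °C. Cytotoxic concentration taken from the dose–response curve, then divided by the antiplasmodial IC50.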

[6] = Toxicity in RBC (unknown origin) assessed as hemolysis at 139 uM; format: cell-based; details: erythrocyte

COC(=O)[C@]1(C)CCC[C@@]2(C)[C@@H]3CC[C@@H]4C[C@@]3(CC[C@@H]21)C[C@@H]4CO
GI50 [1]: > 9.02 µM
GI50 [2]: 7.23 µM
GI50 (HeLa): > 9.02 µM
GI50 (LoVo): > 9.02 µM
GI50 (PANC-1): > 9.02 µM
GI50 (K562): > 9.02 µM
GI50 (HT-29): > 9.02 µM
GI50 [3]: > 9.02 µM

COC(=O)[C@]1(C)CCC[C@]2(C)[C@@H]1CC[C@@]13C[C@H](C[C@H]4O[C@]412)[C@@]1(CO1)C3
CC50 at 24 h [4]: 1240 µM
GI50 [1]: > 8.66 µM
GI50 [2]: > 8.66 µM
GI50 (HeLa): > 8.66 µM
GI50 (LoVo): > 8.66 µM
IC50 (Plasmodium falciparum): 10.4 µM
GI50 (PANC-1): > 8.66 µM
Ratio CC50/IC50 [5]: 119.1
GI50 (K562): > 8.66 µM
GI50 (HT-29): > 8.66 µM
GI50 [3]: > 8.66 µM

COC(=O)[C@]1(C)CCC[C@]2(C)[C@@H]1CC[C@@]13C[C@H](C[C@H]4O[C@]412)[C@]1(CO1)C3
CC50 at 24 h [4]: 810 µM
GI50 [1]: > 8.66 µM
GI50 [2]: > 8.66 µM
GI50 (HeLa): > 8.66 µM
GI50 (LoVo): > 8.66 µM
IC50 (Plasmodium falciparum): 6.9 µM
GI50 (PANC-1): > 8.66 µM
Ratio CC50/IC50 [5]: 117.4
GI50 (K562): > 8.66 µM
Activity [6]: Toxic
GI50 (HT-29): > 8.66 µM
GI50 [3]: > 8.66 µM

C=C1[C@H]2CC[C@H]3[C@]4(C)CCC[C@@](C)(C(=O)OC)[C@H]4CC[C@]3(C2)[C@H]1O
GI50 [1]: 7.52 µM
GI50 [2]: > 9.02 µM
GI50 (HeLa): 7.04 µM
GI50 (LoVo): 8.21 µM
IC50 (Plasmodium falciparum): 8.4 µM
GI50 (PANC-1): > 9.02 µM
GI50 (K562): > 9.02 µM
GI50 (HT-29): 7.4 µM
GI50 [3]: > 9.02 µM

C=C1C[C@@]23CC[C@H]4[C@@](C)(CCC[C@@]4(C)C(=O)OC)[C@@H]2CC[C@H]1C3
CC50 at 24 h [4]: 32.2 µM
GI50 [1]: 8.44 µM
GI50 [2]: > 9.48 µM
GI50 (HeLa): > 9.48 µM
GI50 (LoVo): > 9.48 µM
IC50 (Plasmodium falciparum): 8.2 µM
GI50 (PANC-1): > 9.48 µM
Ratio CC50/IC50 [5]: 3.9
GI50 (K562): > 9.48 µM
GI50 (HT-29): > 9.48 µM
GI50 [3]: > 9.48 µM

COC(=O)[C@]1(C)CCC[C@@]2(C)[C@@H]3CC[C@H]4C[C@]3(C=C4C)CC[C@@H]21
CC50 at 24 h [4]: 44.9 µM
GI50 [1]: > 9.48 µM
GI50 [2]: > 9.48 µM
GI50 (HeLa): > 9.48 µM
GI50 (LoVo): > 9.48 µM
IC50 (Plasmodium falciparum): 8.8 µM
GI50 (PANC-1): > 9.48 µM
Ratio CC50/IC50 [5]: 5.1
GI50 (K562): > 9.48 µM
GI50 (HT-29): > 9.48 µM
GI50 [3]: > 9.48 µM

COC(=O)[C@]1(C)CCC[C@@]2(C)[C@@H]3CC[C@H]4C[C@@]3(CC[C@@H]21)C[C@]41CO1
CC50 at 24 h [4]: 111 µM
GI50 [1]: > 9.02 µM
GI50 [2]: > 9.02 µM
GI50 (HeLa): > 9.02 µM
GI50 (LoVo): > 9.02 µM
IC50 (Plasmodium falciparum): 9.6 µM
GI50 (PANC-1): > 9.02 µM
Ratio CC50/IC50 [5]: 11.5
GI50 (K562): > 9.02 µM
GI50 (HT-29): > 9.02 µM
GI50 [3]: > 9.02 µM

C[C@@]1(C(=O)O)CCC[C@@]2(C)C3=CC[C@H]4C[C@@]3(CC[C@H]12)C[C@]41CO1
GI50 [1]: > 9.48 µM
GI50 [2]: > 9.48 µM
GI50 (HeLa): > 9.48 µM
GI50 (LoVo): > 9.48 µM
GI50 (PANC-1): > 9.48 µM
GI50 (K562): > 9.48 µM
GI50 (HT-29): > 9.48 µM
GI50 [3]: > 9.48 µM

COC(=O)[C@]1(C)CCC[C@@]2(C)[C@@H]3CC[C@H]4C[C@@]3(CC[C@@H]21)[C@@H](O)[C@@H]4C
GI50 [1]: 8.34 µM
GI50 [2]: > 9.02 µM
GI50 (HeLa): > 9.02 µM
GI50 (LoVo): > 9.02 µM
IC50 (Plasmodium falciparum): 34.7 µM
GI50 (PANC-1): > 9.02 µM
GI50 (K562): > 9.02 µM
GI50 (HT-29): > 9.02 µM
GI50 [3]: > 9.02 µM

COC(=O)[C@]1(C)CCC[C@@]2(C)[C@@H]3[C@H](O)C[C@H]4C[C@@]3(CC[C@@H]21)C[C@@H]4CO
GI50 [1]: > 8.56 µM
GI50 [2]: > 8.56 µM
GI50 (HeLa): > 8.56 µM
GI50 (LoVo): > 8.56 µM
IC50 (Plasmodium falciparum): > 143 µM
GI50 (PANC-1): > 8.56 µM
GI50 (K562): > 8.56 µM
GI50 (HT-29): > 8.56 µM
GI50 [3]: > 8.56 µM

COC(=O)[C@]1(C)CCC[C@@]2(C)[C@@H]3[C@@H](O)C[C@H]4C[C@@]3(CC[C@@H]21)C[C@@H]4CO
GI50 [1]: > 8.56 µM
GI50 [2]: > 8.56 µM
GI50 (HeLa): > 8.56 µM
GI50 (LoVo): > 8.56 µM
IC50 (Plasmodium falciparum): > 143 µM
GI50 (PANC-1): > 8.56 µM
GI50 (K562): > 8.56 µM
GI50 (HT-29): > 8.56 µM
GI50 [3]: > 8.56 µM

COC(=O)[C@]1(C)CCC[C@@]2(C)[C@@H]3CC[C@H]4C[C@@]3(CC[C@@H]21)C[C@H]4C=O
GI50 [1]: > 9.02 µM
GI50 [2]: > 9.02 µM
GI50 (HeLa): > 9.02 µM
GI50 (LoVo): > 9.02 µM
GI50 (PANC-1): > 9.02 µM
GI50 (K562): > 9.02 µM
GI50 (HT-29): > 9.02 µM
GI50 [3]: > 9.02 µM

COC(=O)[C@]1(C)CCC[C@@]2(C)[C@@H]3CC[C@H]4C[C@@]3(CC[C@@H]21)C[C@@H]4C=O
GI50 [1]: > 9.02 µM
GI50 [2]: > 9.02 µM
GI50 (HeLa): > 9.02 µM
GI50 (LoVo): 8.69 µM
GI50 (PANC-1): > 9.02 µM
GI50 (K562): 8.18 µM
GI50 (HT-29): > 9.02 µM
GI50 [3]: > 9.02 µM

C[C@@]1(C(=O)O)CCC[C@@]2(C)C3=CC[C@@H]4C[C@@]3(CC[C@H]12)CC4=O
IC50 (Plasmodium falciparum): > 157 µM

COC(=O)[C@]1(C)CCC[C@@]2(C)[C@@H]3CC[C@H]4C[C@@]3(CC[C@@H]21)C[C@@H]4C(=O)O
IC50 (Plasmodium falciparum): > 144 µM

COC(=O)[C@]1(C)CCC[C@@]2(C)[C@@H]3CC[C@H]4C[C@@]3(CC[C@@H]21)C[C@@H]4C1NCCCN1
IC50 (Plasmodium falciparum): 5.4 µM

COC(=O)[C@]1(C)CCC[C@@]2(C)C3=CC[C@H]4C[C@@]3(CC[C@H]12)CC4CO (mixture of isomers)
GI50 [1]: > 9.02 µM
GI50 [2]: > 9.02 µM
GI50 (HeLa): > 9.02 µM
GI50 (LoVo): > 9.02 µM
IC50 (Plasmodium falciparum): 33.1 µM
GI50 (PANC-1): > 9.02 µM
GI50 (K562): > 9.02 µM
GI50 (HT-29): > 9.02 µM
GI50 [3]: > 9.02 µM

CCN(CC)CCCC(C)Nc1ccnc2cc(Cl)ccc12 (configuration not stated) [CHLOROQUINE]
CC50 at 24 h [4]: 504 µM

COc1cccc2c1C(=O)c1c(O)c3c(c(O)c1C2=O)C[C@@](O)(C(=O)CO)C[C@@H]3O[C@H]1C[C@H](N)[C@H](O)[C@H](C)O1 [DOXORUBICIN HYDROCHLORIDE]
GI50 [1]: 0.11 µM
GI50 [2]: 6.17 µM
GI50 (HeLa): 0.17 µM
GI50 (LoVo): 0.24 µM
GI50 (PANC-1): 0.24 µM
GI50 (K562): 0.17 µM
GI50 (HT-29): 0.15 µM
GI50 [3]: 2.21 µM

C=C1C[C@@]23CC[C@@H]4[C@](C)(C(=O)O)CCC[C@@]4(C)C2=CC[C@@H]1C3 [GRANDIFLORENIC ACID]
IC50 (Plasmodium falciparum): 23.3 µM

C=C1C[C@@]23CC[C@H]4[C@@](C)(CCC[C@@]4(C)C(=O)O)[C@@H]2CC[C@@H]1C3 [KAURENOIC ACID]
CC50 at 24 h [4]: 192 µM
GI50 [1]: > 9.92 µM
GI50 [2]: > 9.92 µM
GI50 (HeLa): > 9.92 µM
GI50 (LoVo): > 9.92 µM
IC50 (Plasmodium falciparum): 21.1 µM
GI50 (PANC-1): > 9.92 µM
Ratio CC50/IC50 [5]: 9.1
GI50 (K562): > 9.92 µM
GI50 (HT-29): > 9.92 µM
GI50 [3]: > 9.92 µM
